Bioassay records (PubChem BioAssay)
TNAP act hi DEA = activators of human TNAP at high phosphate acceptor concentration; P05186; purified TNAP, CDP-star luminescence, 1 M DEA, 30 min; hits give high values; 0 = EDTA background, 1 = DMSO-only activity; activation factor at 20 µM; 200,000 tested, under 10 active; AID 1136;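 active means activation factor at least 2 at 20 µM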
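Dosing: 20 µM single point. System: human TNAP. Amount: TNAP 1/800 final. Incubation: 30 min, room temperature. Read-out: TNAP activation factor scaled between EDTA and DMSO control wells. Signal: luminescence from CDP-star hydrolysis. Medium: 1 M DEA, pH 9.8, Mg2+, Zn2+. Control set: EDTA negative control, DMSO positive control.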
TNAP inh hiacc = inhibitors of human TNAP at high phosphate acceptor concentration. P05186. hit rate 0.03% among 200,000. inhibition, % at 20 µM. purified TNAP, CDP-star luminescence, 1 M DEA;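 active means over 50% inhibition of tissue-nonspecific alkaline phosphatase at 20 µM in the single-dose screen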;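 further: plate controls were DMSO wells for no effect and EDTA-quenched wells as full inhibition for full effect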
CHT allo act = allosterically activates the human high affinity choline transporter; Q9GZV3; CHT-expressing cells, membrane potential dye, choline EC20; hits give high values; LV-AA mutant CHT in HEK293 cells; B-score at 10 µM; hit rate 0.49% among 310,000; AID 488977;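 active means initial fluorescence not abnormally high and integrated response B-score, plate-corrected, over 3 SD above library mean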
Target sequence (Q9GZV3 whole entry, looked up): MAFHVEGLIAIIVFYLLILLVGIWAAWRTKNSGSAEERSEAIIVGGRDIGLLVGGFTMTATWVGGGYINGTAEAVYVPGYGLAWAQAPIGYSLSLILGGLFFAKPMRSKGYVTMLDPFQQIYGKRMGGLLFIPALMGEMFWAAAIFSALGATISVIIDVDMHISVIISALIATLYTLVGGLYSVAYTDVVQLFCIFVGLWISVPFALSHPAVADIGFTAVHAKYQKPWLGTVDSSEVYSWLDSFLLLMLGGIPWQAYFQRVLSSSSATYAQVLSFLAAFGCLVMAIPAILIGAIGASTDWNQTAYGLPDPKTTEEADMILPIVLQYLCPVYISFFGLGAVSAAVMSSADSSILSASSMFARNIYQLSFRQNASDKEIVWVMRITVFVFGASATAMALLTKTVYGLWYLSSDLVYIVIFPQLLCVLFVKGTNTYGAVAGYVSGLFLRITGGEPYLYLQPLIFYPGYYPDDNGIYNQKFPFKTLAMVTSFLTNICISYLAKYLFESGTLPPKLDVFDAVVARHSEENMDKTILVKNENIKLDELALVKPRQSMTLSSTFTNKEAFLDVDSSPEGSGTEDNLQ
CHT inh = inhibits the human high affinity choline transporter; hit rate 0.86% among 310,000; Q9GZV3; AID 488975; B-score at 10 µM; CHT-expressing cells, membrane potential dye, choline response; hits give low values;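 active means B-score over 3 SD under the library average, and starting fluorescence ratio not unusually high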;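 further: choline stimulus applied at its EC90 after an EC20 pre-addition; B-score computed on integrated fluorescence ratio after choline addition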
TNAP inh no acc = TNAP (human) inhibition, acceptor-free conditions; P05186; purified TNAP, CDP-star luminescence, 30 min; AID 1012; inhibition, % at 20 µM; hit rate 0.26% among 200,000;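 active means tissue-nonspecific alkaline phosphatase inhibition above about 50% at 20 µM in the single-dose screen, limit read from the data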;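 further: 0% = DMSO negative control and 100% = EDTA positive control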
ABCB6 inh 2 = blocks the human ABCB6 transporter; fluorescence ratio to DMSO, % at 10 µM; K562-ABCB6 porphyrin accumulation, flow cytometry, 1 h; hits give low values; hit rate 0.19% among 360,000; AID 602162;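 active means fluorescence ratio to DMSO below 75%, the collection mean minus 3 SD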;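 further: signal is porphyrin accumulated inside mitochondria; 100% equals median channel fluorescence of DMSO control wells; lower ratio means ABCB6 inhibition with less porphyrin fluorescence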
CHT act confirm = confirmation of human choline transporter (CHT) activators | shares compounds with CHT allo act | hit rate 91% among 2,500 | CHT-expressing cells, membrane potential dye fluorescence (FDSS); % of choline EC20–EC90 response window; HEK293 expressing CHT LV-AA mutant; choline added at its EC20 | activation, % at 10 µM;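 active means primary screen active, with duplicate mean activation above negative control mean plus 3 SD, cut at about 11% in these data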
HEK293 MP dye = activity in parental HEK293 cells lacking CHT. shares compounds with CHT allo act. membrane potential dye fluorescence (FDSS); measured after EC20 choline addition. ratio readout change at 10 µM, hits read low. hit rate 62% among 2,500. AID 623908;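 active means duplicate-averaged ratio beyond 3 SD from buffer wells, up or down, though filed actives are nearly all decreases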
The depositor's hits bear a star; i = inactive; / = no result given. A selection: hits, their analogues and other compounds. The true share with any hit is near 1.4%.

SMILES	TNAP act hi DEA	TNAP inh hiacc	CHT allo act	CHT inh	TNAP inh no acc	ABCB6 inh 2	CHT act confirm	HEK293 MP dye
O=C1N=C(N2CCOCC2)S/C1=C\c1ccccc1OS(=O)(=O)c1ccccc1	/	/	i	i	/	94	/	/
COc1ccc(CCN=C(N)Nc2nc(C)cc(C)n2)cc1	1.1	-7	6.5*	i	-16	101	50*	-41*
O=C1C(Cc2ccccc2)Nc2ncnc(N3CCN(c4ccccc4)CC3)c2N1Cc1ccc(Cl)cc1 (configuration not stated)	/	/	i	i	/	99	/	/
O=C(c1cc([N+](=O)[O-])ccc1N1CCCCC1)N1CCc2ccccc21	1	5	i	i	-2	84	35*	i
CCCCN(CCCC)CC(O)COc1ccccc1Br (configuration not stated)	1.1	-6	6.7*	i	-3	97	26*	i
Cc1cc(NC(=O)CCC(=O)N(Cc2ccco2)C2(C(=O)NC3CCCCC3)CCCC(C)C2)no1 (configuration not stated)	/	/	i	i	/	96	19*	i
Fc1ccc(Oc2ncccn2)c(F)c1	1.1	-6	i	i	-3	106	/	/
O=C1C2CCCN2C(=O)N1CCCCN1CCN(c2cccc(Cl)c2)CC1 (configuration not stated)	1.1	-5	i	i	-13	100	/	/
Cc1nc(C)c(-c2csc(Nc3cccnc3)n2)s1	1	-3	i	i	-10	96	35*	-34*
CC1C=Cc2ccccc2N1C(=O)c1ccccc1 (configuration not stated)	1.1	-6	i	i	-2	100	/	/
COc1ccc2nc(C)c3c(c2c1)OC(C)C3 (configuration not stated)	1.1	-9	i	i	0	107	/	/
COc1ccccc1C(c1nnnn1Cc1ccccc1)N1CCN(C2CCCC2)CC1 (configuration not stated)	1	2	i	i	-3	94	/	/
C[n+]1c2n(c3ccccc31)N=C(c1ccc(-c3ccccc3)cc1)CS2	1	0	7.9*	i	-4	95	40*	-35*
O=C(O)c1c(C(=O)N2N=C3/C(=C/c4ccccc4)CCCC3C2c2ccccc2)cccc1[N+](=O)[O-] (configuration not stated)	1.1	-5	i	i	28	96	/	/
CCOC(=O)c1nc2cc3n(c(CC(C)C)c-2c1C)CC(C)=C3C	1	0	i	i	-26	111	44*	-40*
c1ccc(-c2c[n+]3c(n2-c2ccccc2)SCC3)cc1	/	/	6.6*	i	/	96	49*	-33*
O=C(COc1nc2ccccc2nc1N1CCOCC1)Nc1cccc(S(=O)(=O)N2CCCCC2)c1	1	3	i	i	-9	98	/	/
Cc1ccc(-c2nc3ncccn3c2NC2CCCC2)o1	1	-1	i	i	-5	98	/	/
COCC(=O)Nc1ccc(C(=O)Nc2ccccc2Cl)cc1	1	-1	i	i	-4	/	/	/
CN(Cc1cccc(F)c1)C(=O)c1ccccc1Sc1ccccc1C#N	/	/	7.2*	i	/	98	31*	i
COc1cccc(-c2cn(C[C@H]3CC[C@@H]([C@@H]4CC[C@H](Cn5cc(-c6cccc(OC)c6)nn5)O4)O3)nn2)c1	/	/	7*	i	/	92	15*	i
O=[N+]([O-])c1cc(C(F)(F)F)ccc1N1CCN(S(=O)(=O)c2ccc3c(c2)CCCC3)CC1	1	-1	i	i	30	96	/	/
Cc1cc(NCCCN(C)C)n2nc(-c3cccs3)cc2n1	1	-5	13*	i	-13	108	39*	-89*
Cc1cccc2c(=O)cc(C)n(CC(=O)N3CCOCC3)c12	1.1	-10	10*	i	-13	88	47*	i
COCC1CCN(C(=O)c2ccc(OC)c(OC3CCN(C(C)C)CC3)c2)CC1	/	/	i	i	/	100	/	/
SMILES	TNAP act hi DEA	TNAP inh hiacc	CHT allo act	CHT inh	TNAP inh no acc	ABCB6 inh 2	CHT act confirm	HEK293 MP dye
NC(=O)CSc1n[nH]c(=O)n1CCc1ccccc1	/	/	i	i	/	99	/	/
O=C(Nc1ccc(-n2cnnn2)cc1)C1CCCCC1	1	-4	9.1*	i	-3	99	35*	-33*
CCc1oc(C(=O)O)cc1CN(CC)CC	1	-1	i	i	-9	93	/	/
CCOC(=O)c1c(CN2CCN(C)CC2)n(C)c2cc(Br)c(OC)cc12	1.1	-9	i	i	-6	99	39*	-55*
O=S(=O)(c1ccc(C2=CSC3=NCCN23)cc1)N1CCOCC1	1.1	-5	6.3*	i	-6	95	36*	-40*
CCOC(=O)C1CCCN(C(=O)c2cc(Nc3ccc(OC)cc3OC)nc3ccccc23)C1 (configuration not stated)	1.1	-6	i	i	-9	99	/	/
C#CC[N+]1(CC#Cc2ccc(C#CC[N+]3(CC#C)CCOCC3)cc2)CCOCC1	1	-5	i	i	-13	94	38*	-41*
Cc1nn(C)c(Oc2cccc(Cl)c2)c1C(=O)Nc1ccc(F)cc1F	1.1	-6	i	i	-12	95	30*	i
Cc1ccc(OC/C(=N\O)C(C)(C)C)c([N+](=O)[O-])c1	1	2	i	i	0	95	/	/
Cc1cc2c3c(ccc(C)c3n1)N=CN2c1ccccc1	1	-4	i	i	-15	102	49*	-60*
Cc1ccc(/C=N/N2CCN(C3c4ccccc4-c4ccccc43)CC2)o1	/	/	i	i	/	95	/	/
COC(=O)COc1ccc(-c2ccccc2)cc1C=O	1.1	-5	20*	i	-9	97	6	i
Cc1ccccc1-c1csc(C(O)c2ccc(F)c(F)c2)n1 (configuration not stated)	/	/	/	/	/	100	/	/
COc1ccc(OC)c(NS(=O)(=O)c2ccc3c(c2)n(C)c(=O)n3C)c1	1	-4	i	i	-11	93	/	/
COc1ccc(-c2nc(CN3CCC(C(=O)N4CCc5ccccc54)CC3)c(C)o2)cc1OC	1	-4	i	i	16	97	39*	-38*
Cc1ccc(S(=O)(=O)N2[C@@H](c3ccccc3F)C(C(=O)O)=CC[C@H]2c2cccs2)cc1	/	/	i	i	/	101	/	/
C=CCOC(=O)c1ccc(-n2cncn2)nc1	0.9	10	i	i	-11	146	21*	i
CCCn1c2c(c(=N)c3c1CCC3)CCCC2	1	-4	7.9*	i	-4	96	50*	-72*
CCCCCNc1nc(NCCCO)c(C#N)c2c1CN(C)CC2	1.1	-7	i	i	-10	95	32*	-29*
COc1ccc(C2CC(c3c(O)cc(C)oc3=O)=NCCS2)c(OC)c1 (configuration not stated)	1	0	7.6*	i	-1	86	51*	i
